What was measured:
[1] = molecular target: Atypical kinase COQ8B, mitochondrial (Homo sapiens) (UniProt Q96D53); experiment: Binding affinity to wild-type human full length ADCK4 (M1 to S544 residues) expressed in Escherichia coli BL21 at 1 uM by Kinomescan method relative to control
[2] = molecular target: Cyclin-dependent kinase 3 (Homo sapiens) (UniProt Q00526); experiment: Binding affinity to wild-type human full length CDK3 (M1 to H305 residues) expressed in Escherichia coli BL21 at 1 uM by Kinomescan method relative to control
Summary of the method: (§1)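 Run as one kinome-wide competition binding panel with each compound at a single fixed concentration. Results were plotted as a kinome-wide selectivity map.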

[3] = molecular target: Cyclin-dependent kinase-like 3 (Homo sapiens) (UniProt Q8IVW4); experiment: Binding affinity to wild-type human partial length CDKL3 (M1 to D327 residues) expressed in Escherichia coli BL21 at 1 uM by Kinomescan method relative to control
[4] = molecular target: Serine/threonine-protein kinase Chk2 (Homo sapiens) (UniProt O96017); experiment: Binding affinity to wild-type human partial length CHEK2 (S253 to E574 residues) expressed in Escherichia coli BL21 at 1 uM by Kinomescan method relative to control
[5] = molecular target: Serine/threonine-protein kinase DCLK3 (Homo sapiens) (UniProt Q9C098); experiment: Binding affinity to wild-type human partial length DCAMKL3 (E140 to V628 residues) expressed in Escherichia coli BL21 at 1 uM by Kinomescan method relative to control
[6] = molecular target: Tyrosine-protein kinase Fer (Homo sapiens) (UniProt P16591); experiment: Binding affinity to wild-type human partial length FER (S542 to T822 residues) expressed in Escherichia coli BL21 at 1 uM by Kinomescan method relative to control
[7] = molecular target: Receptor-type tyrosine-protein kinase FLT3 (Homo sapiens) (UniProt P36888); experiment: Binding affinity to wild-type human partial length FLT3 (V592 to Y969 residues) expressed in Escherichia coli BL21 at 1 uM by Kinomescan method relative to control
[8] = system: Receptor-type tyrosine-protein kinase FLT3 (Homo sapiens), P36888 [UNDEFINED MUTATION]; experiment: Binding affinity to human partial length FLT3 ITD/F691L double mutant expressed in Escherichia coli BL21 at 1 uM by Kinomescan method relative to control
[9] = molecular target: Mitogen-activated protein kinase kinase kinase kinase 1 (Homo sapiens) (UniProt Q92918); experiment: Binding affinity to wild-type human full length HPK1 (M1 to R799 residues) expressed in Escherichia coli BL21 at 1 uM by Kinomescan method relative to control; summary of the method: as §1
[10] = molecular target: Hormonally up-regulated neu tumor-associated kinase (Homo sapiens) (UniProt P57058); experiment: Binding affinity to wild-type human partial length HUNK (A31 to K354 residues) expressed in Escherichia coli BL21 at 1 uM by Kinomescan method relative to control
[11] = molecular target: Insulin receptor (Homo sapiens) (UniProt P06213); experiment: Binding affinity to wild-type human partial length INSR (P997 to E1318 residues) expressed in HEK293 cells at 1 uM by Kinomescan method relative to control; assay type: cell-based
[12] = molecular target: Mitogen-activated protein kinase 8 (Homo sapiens) (UniProt P45983); experiment: Binding affinity to wild-type human full length JNK1 (M1 to Q384 residues) expressed in HEK293 cells at 1 uM by Kinomescan method relative to control; assay type: cell-based; summary of the method: as §1
[13] = molecular target: Serine/threonine-protein kinase LATS2 (Homo sapiens) (UniProt Q9NRM7); experiment: Binding affinity to wild-type human partial length LATS2 (Q641 to V1088 residues) expressed in HEK293 cells at 1 uM by Kinomescan method relative to control; assay type: cell-based
[14] = molecular target: MAP kinase-interacting serine/threonine-protein kinase 2 (Homo sapiens) (UniProt Q9HBH9); experiment: Binding affinity to wild-type human partial length MKNK2 (G63 to S388 residues) expressed in HEK293 cells at 1 uM by Kinomescan method relative to control; assay type: cell-based
[15] = molecular target: Mitogen-activated protein kinase kinase kinase 9 (Homo sapiens) (UniProt P80192); experiment: Binding affinity to wild-type human partial length MLK1 (V88 to W426 residues) expressed in Escherichia coli BL21 at 1 uM by Kinomescan method relative to control
[16] = molecular target: Mitogen-activated protein kinase kinase kinase 10 (Homo sapiens) (UniProt Q02779); experiment: Binding affinity to wild-type human partial length MLK2 (V52 to W380 residues) expressed in Escherichia coli BL21 at 1 uM by Kinomescan method relative to control
[17] = molecular target: Myosin-IIIb (Homo sapiens) (UniProt Q8WXR4); experiment: Binding affinity to wild-type human partial length MYO3B (M1 to D357 residues) expressed in Escherichia coli BL21 at 1 uM by Kinomescan method relative to control
[18] = molecular target: Serine/threonine-protein kinase NLK (Homo sapiens) (UniProt Q9UBE8); experiment: Binding affinity to wild-type human full length NLK (M13 to E527 residues) expressed in Escherichia coli BL21 at 1 uM by Kinomescan method relative to control
Summary of the method: (§2)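 Kinome-wide competition binding panel run by an outside provider, with each compound tested at a single concentration. Activity is read against the kinase panel.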

[19] = molecular target: Phosphatidylinositol 4,5-bisphosphate 3-kinase catalytic subunit delta isoform (Homo sapiens) (UniProt O00329); experiment: Binding affinity to wild-type human partial length PIK3CD (R108 to Q1044 residues) expressed in HEK293 cells at 1 uM by Kinomescan method relative to control; assay type: cell-based
[20] = molecular target: Phosphatidylinositol 5-phosphate 4-kinase type-2 beta (Homo sapiens) (UniProt P78356); experiment: Binding affinity to wild-type human full length PIP5K2B (M1 to T416 residues) expressed in Escherichia coli BL21 at 1 uM by Kinomescan method relative to control; summary of the method: as §2
[21] = molecular target: Serine/threonine-protein kinase PLK1 (Homo sapiens) (UniProt P53350); experiment: Binding affinity to wild-type human partial length PLK1 (A33 to F325 residues) expressed in HEK293 cells at 1 uM by Kinomescan method relative to control; assay type: cell-based
[22] = molecular target: Serine/threonine-protein kinase PLK3 (Homo sapiens) (UniProt Q9H4B4); experiment: Binding affinity to wild-type human partial length PLK3 (A42 to L334 residues) expressed in HEK293 cells at 1 uM by Kinomescan method relative to control; assay type: cell-based
[23] = molecular target: cGMP-dependent protein kinase 2 (Homo sapiens) (UniProt Q13237); experiment: Binding affinity to wild-type human partial length PRKG2 (S422 to F762 residues) expressed in HEK293 cells at 1 uM by Kinomescan method relative to control; assay type: cell-based
[24] = molecular target: Angiopoietin-1 receptor (Homo sapiens) (UniProt Q02763); experiment: Binding affinity to wild-type human partial length TIE2 (N804 to T1112 residues) expressed in Escherichia coli BL21 at 1 uM by Kinomescan method relative to control
[25] = molecular target: Mitogen-activated protein kinase kinase kinase 20 (Homo sapiens) (UniProt Q9NYL2); experiment: Binding affinity to wild-type human partial length ZAK (M1 to L331 residues) expressed in Escherichia coli BL21 at 1 uM by Kinomescan method relative to control

Mitogen-activated protein kinase kinase kinase kinase 1 (Homo sapiens), sequence (Q92918 whole entry, looked up, the tested form may be a part): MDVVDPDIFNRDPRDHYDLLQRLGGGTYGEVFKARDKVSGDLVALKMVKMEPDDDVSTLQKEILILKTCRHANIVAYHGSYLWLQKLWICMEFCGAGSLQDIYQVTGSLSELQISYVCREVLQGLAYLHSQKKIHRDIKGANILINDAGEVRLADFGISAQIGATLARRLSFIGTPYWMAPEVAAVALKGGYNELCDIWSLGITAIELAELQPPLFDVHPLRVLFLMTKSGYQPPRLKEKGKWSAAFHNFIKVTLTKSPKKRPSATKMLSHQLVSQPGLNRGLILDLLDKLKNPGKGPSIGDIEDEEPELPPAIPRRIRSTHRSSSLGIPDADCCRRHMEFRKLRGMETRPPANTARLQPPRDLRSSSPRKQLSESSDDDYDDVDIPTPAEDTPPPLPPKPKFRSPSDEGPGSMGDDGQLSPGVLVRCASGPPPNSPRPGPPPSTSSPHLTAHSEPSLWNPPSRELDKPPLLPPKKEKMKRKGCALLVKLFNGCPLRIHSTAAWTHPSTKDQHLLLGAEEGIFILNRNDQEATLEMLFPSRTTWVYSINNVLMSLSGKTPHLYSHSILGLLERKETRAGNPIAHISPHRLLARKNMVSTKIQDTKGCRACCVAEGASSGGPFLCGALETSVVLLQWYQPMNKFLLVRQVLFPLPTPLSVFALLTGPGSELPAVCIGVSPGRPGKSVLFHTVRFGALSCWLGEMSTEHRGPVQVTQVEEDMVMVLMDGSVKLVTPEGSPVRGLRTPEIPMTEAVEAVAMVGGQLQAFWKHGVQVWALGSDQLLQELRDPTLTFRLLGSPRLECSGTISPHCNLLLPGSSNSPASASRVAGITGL
Serine/threonine-protein kinase PLK3 (Homo sapiens), sequence (Q9H4B4 whole entry, looked up, the tested form may be a part): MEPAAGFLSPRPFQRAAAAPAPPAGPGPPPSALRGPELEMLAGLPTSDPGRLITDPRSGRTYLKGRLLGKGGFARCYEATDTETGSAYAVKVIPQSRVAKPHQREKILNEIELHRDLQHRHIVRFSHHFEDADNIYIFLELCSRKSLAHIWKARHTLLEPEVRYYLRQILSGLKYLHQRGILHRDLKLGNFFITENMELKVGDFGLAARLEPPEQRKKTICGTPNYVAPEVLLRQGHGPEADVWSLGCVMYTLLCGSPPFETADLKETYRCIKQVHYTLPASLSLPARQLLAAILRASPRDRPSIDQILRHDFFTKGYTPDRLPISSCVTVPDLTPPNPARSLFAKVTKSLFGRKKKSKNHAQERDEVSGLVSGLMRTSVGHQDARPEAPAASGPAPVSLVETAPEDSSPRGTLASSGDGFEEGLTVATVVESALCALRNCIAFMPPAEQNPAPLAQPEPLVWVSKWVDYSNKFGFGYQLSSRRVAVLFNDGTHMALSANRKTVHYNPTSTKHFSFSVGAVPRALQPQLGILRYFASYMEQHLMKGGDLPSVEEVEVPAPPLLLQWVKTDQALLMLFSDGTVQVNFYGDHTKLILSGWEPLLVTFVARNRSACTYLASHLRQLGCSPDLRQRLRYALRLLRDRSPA
Mitogen-activated protein kinase kinase kinase 10 (Homo sapiens), sequence (Q02779 whole entry, looked up, the tested form may be a part): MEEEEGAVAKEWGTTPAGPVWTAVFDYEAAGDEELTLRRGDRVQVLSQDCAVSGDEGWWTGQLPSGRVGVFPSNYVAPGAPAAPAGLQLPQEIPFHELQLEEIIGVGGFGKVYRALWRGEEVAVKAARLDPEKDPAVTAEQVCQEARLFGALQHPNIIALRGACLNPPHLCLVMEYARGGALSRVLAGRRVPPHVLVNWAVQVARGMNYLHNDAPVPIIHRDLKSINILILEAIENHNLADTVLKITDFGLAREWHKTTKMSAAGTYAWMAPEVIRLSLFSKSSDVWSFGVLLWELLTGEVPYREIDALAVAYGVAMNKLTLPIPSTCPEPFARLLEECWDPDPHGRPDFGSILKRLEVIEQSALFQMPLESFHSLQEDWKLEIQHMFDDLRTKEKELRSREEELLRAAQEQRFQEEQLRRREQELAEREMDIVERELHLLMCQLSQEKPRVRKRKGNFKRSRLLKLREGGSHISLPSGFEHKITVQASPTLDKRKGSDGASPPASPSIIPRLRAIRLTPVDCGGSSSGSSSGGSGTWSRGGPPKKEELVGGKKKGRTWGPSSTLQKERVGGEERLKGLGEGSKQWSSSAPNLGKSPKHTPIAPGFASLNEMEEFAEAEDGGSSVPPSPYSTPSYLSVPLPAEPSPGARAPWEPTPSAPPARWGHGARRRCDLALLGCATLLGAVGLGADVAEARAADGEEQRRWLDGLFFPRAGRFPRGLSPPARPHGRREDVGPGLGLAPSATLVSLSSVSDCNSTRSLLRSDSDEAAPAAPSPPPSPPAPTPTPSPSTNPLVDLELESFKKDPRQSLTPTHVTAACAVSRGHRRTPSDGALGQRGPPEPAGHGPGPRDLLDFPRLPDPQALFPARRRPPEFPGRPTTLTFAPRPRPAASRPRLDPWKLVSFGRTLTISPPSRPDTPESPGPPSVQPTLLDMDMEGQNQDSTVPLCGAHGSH
Receptor-type tyrosine-protein kinase FLT3 (Homo sapiens), sequence (P36888 whole entry, the tested form may be a part): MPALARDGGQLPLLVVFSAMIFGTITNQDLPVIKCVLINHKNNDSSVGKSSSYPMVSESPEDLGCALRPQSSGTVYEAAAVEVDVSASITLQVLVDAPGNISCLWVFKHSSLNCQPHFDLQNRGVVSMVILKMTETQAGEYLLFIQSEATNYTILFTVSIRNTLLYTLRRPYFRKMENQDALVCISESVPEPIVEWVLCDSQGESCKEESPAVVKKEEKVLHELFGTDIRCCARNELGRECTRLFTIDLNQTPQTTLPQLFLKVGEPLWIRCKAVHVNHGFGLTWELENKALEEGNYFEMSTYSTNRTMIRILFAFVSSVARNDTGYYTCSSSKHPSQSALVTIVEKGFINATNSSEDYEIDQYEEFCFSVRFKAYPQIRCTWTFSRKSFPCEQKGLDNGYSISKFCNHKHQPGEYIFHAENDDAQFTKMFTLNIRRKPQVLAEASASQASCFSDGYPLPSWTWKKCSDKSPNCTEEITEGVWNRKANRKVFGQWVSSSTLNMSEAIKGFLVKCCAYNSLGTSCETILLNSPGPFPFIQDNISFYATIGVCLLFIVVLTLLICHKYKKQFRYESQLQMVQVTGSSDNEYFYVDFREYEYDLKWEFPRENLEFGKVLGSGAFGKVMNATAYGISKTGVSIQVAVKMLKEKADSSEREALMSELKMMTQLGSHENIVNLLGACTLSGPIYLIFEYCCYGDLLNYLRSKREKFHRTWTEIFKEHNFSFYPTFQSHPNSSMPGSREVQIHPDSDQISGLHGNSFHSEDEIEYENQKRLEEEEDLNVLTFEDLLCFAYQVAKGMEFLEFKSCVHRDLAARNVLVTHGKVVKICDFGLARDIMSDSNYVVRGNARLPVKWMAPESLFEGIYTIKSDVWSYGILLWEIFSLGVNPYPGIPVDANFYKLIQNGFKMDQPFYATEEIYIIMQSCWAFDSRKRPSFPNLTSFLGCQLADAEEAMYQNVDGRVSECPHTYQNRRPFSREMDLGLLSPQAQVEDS
Receptor-type tyrosine-protein kinase FLT3 (Homo sapiens), P36888 [UNDEFINED MUTATION], sequence (P36888 whole entry, looked up, stated change not applied, the tested form may be a part): as the sequence (P36888 whole entry, the tested form may be a part) above
Serine/threonine-protein kinase Chk2 (Homo sapiens), sequence (O96017 whole entry, the tested form may be a part): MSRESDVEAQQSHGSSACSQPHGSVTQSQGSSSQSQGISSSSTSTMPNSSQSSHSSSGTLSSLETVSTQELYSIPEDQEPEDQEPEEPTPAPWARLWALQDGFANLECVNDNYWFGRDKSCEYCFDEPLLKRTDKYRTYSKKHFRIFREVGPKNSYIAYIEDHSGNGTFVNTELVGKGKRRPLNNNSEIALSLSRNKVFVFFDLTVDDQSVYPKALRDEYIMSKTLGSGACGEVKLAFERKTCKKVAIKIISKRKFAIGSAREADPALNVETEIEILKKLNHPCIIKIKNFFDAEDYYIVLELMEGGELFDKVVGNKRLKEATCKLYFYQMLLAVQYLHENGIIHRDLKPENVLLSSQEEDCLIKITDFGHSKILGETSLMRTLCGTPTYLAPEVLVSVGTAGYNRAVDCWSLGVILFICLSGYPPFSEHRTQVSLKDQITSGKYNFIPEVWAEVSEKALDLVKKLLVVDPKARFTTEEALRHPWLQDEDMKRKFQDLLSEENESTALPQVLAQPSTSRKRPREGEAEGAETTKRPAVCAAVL

Row | SMILES | Activity [1] [%] | Activity [2] [%] | Activity [3] [%] | Activity [4] [%] | Activity [5] [%] | Activity [6] [%] | Activity [7] [%] | Activity [8] [%] | Activity [9] [%] | Activity [10] [%] | Activity [11] [%] | Activity [12] [%] | Activity [13] [%] | Activity [14] [%] | Activity [15] [%] | Activity [16] [%] | Activity [17] [%] | Activity [18] [%] | Activity [19] [%] | Activity [20] [%] | other results
1 | CCC(=O)Nc1ccc(C(=O)Nc2ccc(Nc3ncc4c(n3)N(C)c3ccc(C)cc3C(=O)N4C)cc2)cc1 | 100 | 95 | 95 | 95 | 100 | 85 | 100 | 68 | 86 | 91 | 65 | 75 | 92 | 84 | 88 | 74 | 100 | 100 | 75 | 94 | Activity [21]: 100%; Activity [22]: 83%; Activity [23]: 84%; Activity [24]: 54%; Activity [25]: 85%
2 | C=CC(=O)Nc1ccc(C(=O)Nc2ccc(Nc3ncc4c(n3)N(C)c3ccc(C)cc3C(=O)N4C)cc2)cc1 | 100 | 100 | 98 | 97 | 93 | 78 | 100 | 100 | 100 | 100 | 97 | 85 | 100 | 66 | 100 | 82 | 100 | 81 | 55 | 83 | Activity [21]: 91%; Activity [22]: 91%; Activity [23]: 88%; Activity [24]: 88%; Activity [25]: 100%

Source: ChEMBL document CHEMBL4184148 (Bioorg Med Chem Lett, 2017)
